In the library only some 3.7% were active in any assay of this set; here they are far more common.
hERG protect = hERG rescue from dofetilide block, primary screen, cell-based, CHO-hERG, FluxOR thallium flux, dofetilide IC70 | Voltage-gated inwardly rectifying potassium channel KCNH2 (Homo sapiens), Q12809 | dofetilide IC70 present | activation (rescue from dofetilide block), less the hit threshold, % at 10 µM | hit rate 0.51% among 310,000 | AID 1511, 2009;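 active = activation above the mean of controls blocked by dofetilide plus 5 SD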;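 also: thallium influx through hERG after potassium depolarization seen as dye fluorescence rise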
KCNQ1 inh = inhibitors of human KCNQ1 channel, primary screen, cell-based, thallium flux, high-throughput; Potassium voltage-gated channel subfamily KQT member 1 (Homo sapiens), P51787; CHO-K1 KCNQ1, FluxOR thallium flux fluorescence; active compounds read high; B-score at 10 µM; hit rate 1.3% among 310,000;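 active = compounds whose thallium flux B-score, printed positive for inhibition, exceeds three library SD while starting fluorescence stays within three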;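 also: channel opened by potassium depolarization with thallium stimulus after 20 min compound exposure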
Kir21 block = inhibitors of mouse Kir2.1 inward-rectifier potassium channel; AID 1672, 2009; B-score at 10 µM; hit rate 0.85% among 310,000; HEK293-Kir2.1, FluxOR thallium flux fluorescence; active compounds read low; Inward rectifier potassium channel 2 (Mus musculus), P35561;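 active = fluorescence ratio B-score at or below minus 3 SD of library scores, with starting-brightness B-score within 2 SD, cut at about -4.2 in these data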;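 also: channel flux triggered by added potassium and thallium sulfate stimulus; B-score of peak minus minimum fluorescence over baseline after thallium stimulus; more negative B-score means stronger Kir2.1 block with less thallium influx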
KCNK3 inh = human KCNK3 channel inhibitors, primary screen, CHO cells, FluxOR thallium flux, B-score; Potassium channel subfamily K member 3 (Homo sapiens), O14649; FluxOR fluorescence; active compounds read low; B-score at 10 µM; hit rate 0.84% among 340,000; AID 602410, 2012;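 active = B-score under library mean minus 4 SD, starting fluorescence ratio at most library mean plus 5 SD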;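 also: more negative B-score means stronger inhibition of thallium flux through KCNK3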
KCNQ1 pot = potentiators or activators of KCNQ1 channel, primary screen, cell-based, thallium flux, high-throughput; hit rate 0.35% among 310,000; B-score at 10 µM; CHO-K1 KCNQ1, thallium flux FluxOR fluorescence; active compounds read high;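 active = fluorescence ratio B-score, a plate-corrected score, at least three library SD, with initial intensity B-score within 5 SD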
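Material: CHO-K1 cells stably expressing KCNQ1. Medium: assay buffer for compound exposure, DMSO matched across wells. Reagent: K+/Tl+ depolarizing stimulus. Compound dosing: single-concentration screen. Times: 37 °C overnight plating, 90-min dark dye load, 20-min compound pretreatment. Technique: FluxOR Tl+ flux fluorescence.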
KCNK9 inh = KCNK9 potassium channel inhibitors, primary screen, HEK293 cells, thallium flux; FluxOR thallium flux fluorescence; active compounds read low; B-score at 10 µM; hit rate 1.2% among 310,000; AID 488922, 2010;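 active = ratio B-score over 3 SD below the library mean, with starting fluorescence within 5 SD of its mean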;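 also: negative B-score means less thallium flux so channel inhibition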
Starred values were filed as active, the others as inactive; i = inactive; / = no result given.

SMILES | hERG protect | KCNQ1 inh | Kir21 block | KCNK3 inh | KCNQ1 pot | KCNK9 inh
CNC(=O)CSc1nnc(-c2ccccn2)n1Cc1ccco1 | -8 | i | -0.23 | i | i | i
Cc1cc(C)c(S(=O)(=O)N2CCN=C2c2ccccc2)c(C)c1 | -10 | i | -0.86 | i | i | i
CC1=CCC2C(=O)N(c3cccc(C(=O)Nc4ccccc4Cl)c3)C(=O)C2C1 (configuration not stated) | -4 | i | 0.19 | i | i | i
Cc1cc(Br)ccc1OCC(=O)NNC(=O)C(=O)Nc1ccccc1 | 51* | i | 0.37 | i | 92* | i
O=C(Cn1nnc2ccccc21)c1cccc([N+](=O)[O-])c1 | 5.3* | i | -2.3 | i | i | i
COc1ccc(OC)c(Nc2c3ccccc3nc3ccccc23)c1 | -16 | i | -4.6* | i | i | i
Cc1cccc(NC(=O)C2C3CCCCC32)c1 (configuration not stated) | 2 | i | 0.75 | i | i | i
Cc1ccc(NC(=O)C(C)N2C(=O)c3ccccc3C2=O)c(C)c1 (configuration not stated) | -6 | i | 1.6 | i | i | i
O=C(CN(CC1CCCO1)C(=O)CNS(=O)(=O)c1ccccc1)NCc1ccco1 (configuration not stated) | 7.2* | i | -0.85 | i | i | i
O=C(NN1C(=O)CSC1=S)C(=O)NN1C(=O)CSC1=S | 5.2* | i | -0.87 | i | i | i
CC(C(=O)NC1C=CS(=O)(=O)C1)N1C(=O)/C(=C\c2ccccc2)SC1=S (configuration not stated) | -9 | i | -1.6 | i | i | i
CC(C)(C)c1ccc(NC(=O)c2ccsc2)cc1 | -1 | i | 0.47 | i | i | i
CCN(C(=O)COC(=O)c1ccc(C=O)cc1)c1c(N)n(Cc2ccccc2)c(=O)[nH]c1=O | / | / | / | i | / | /
c1ccc(Cc2ccc(OCCCNC3CCCC3)cc2)cc1 | -16 | i | -8.1* | / | i | i
Cc1ccc(C)c(OCCC(=O)OCC(=O)NCc2ccccc2)c1 | -11 | i | 0.03 | i | i | i
NC(N)=N/N=C/c1ccccc1 | -9 | i | -1.5 | i | i | i
Cc1cc(C)nc(SCC(=O)Nc2nc(-c3ccccc3)c(-c3ccccc3)o2)n1 | -17 | i | -0.05 | i | i | i
CCOc1ccccc1NC(=O)CN1CCC(C(=O)c2ccc(F)cc2)CC1 | -5 | i | -0.13 | i | i | -7.1*
Cc1cccc(NC(=O)CN(C)C(=O)c2ccc3ccccc3n2)c1C | / | / | / | i | / | /
COCCCNC(=O)CSc1nc2ccccc2c(=O)n1CCCN1CCCCC1 | -1 | i | -1.5 | i | i | i
CC(C)Cc1nc(N2CCC(C(N)=O)CC2)c2nnn(Cc3ccccc3)c2n1 | -12 | i | -0.02 | i | i | i
CCn1c(=O)c(C(=O)NCc2ccc(OC)cc2)c(O)c2ccccc21 | -2 | i | -1.1 | i | i | i
C=CCn1c(Br)nc2c1c(=O)[nH]c(=O)n2C | 5.5* | i | -0.54 | i | i | i
CCCCC(CC)CNS(=O)(=O)c1ccc2c(c1)CCN2C(=O)CCC(=O)O (configuration not stated) | -12 | i | -8* | i | i | i
COc1ccc(C=Nc2ccc3[nH]ncc3c2)c(O)c1 | -8 | i | -0.99 | i | i | i
SMILES | hERG protect | KCNQ1 inh | Kir21 block | KCNK3 inh | KCNQ1 pot | KCNK9 inh
CCOC(=O)c1c(NC(=O)CSc2nc3ccc(C)cc3[nH]2)sc2c1CC(C)(C)NC2(C)C | -12 | i | -4.8* | i | i | i
O=C(Nc1ccc(Nc2ccncc2)cc1)c1ccc([N+](=O)[O-])cc1 | -15 | i | -0.4 | i | i | i
COc1cccc(C(=O)CSc2nnc(-c3cc(OC)cc(OC)c3)o2)c1 | 6.2* | i | 0.63 | i | i | i
CCN1C(=O)[C@H]2[C@H]3CN=C(SCc4ccc(C(=O)OC)cc4)N3[C@@](C)(C(=O)OC)[C@H]2C1=O | / | / | / | i | / | /
CN(CC(=O)NC(=O)NCc1ccccc1)CC(=O)Nc1ccc(Cl)c(C(F)(F)F)c1 | -15 | i | 0.66 | i | i | i
CCCc1nc(SCc2ccc(OCC)cc2)n[nH]1 | 0 | i | 0.33 | i | i | i
CC(C)CCNC(=O)C(=O)Nc1ccccc1 | -8 | i | -0.01 | i | i | i
CN(CC(O)COc1ccccc1F)C1CCCCC1 (configuration not stated) | -2 | i | 1.2 | i | i | i
CO/N=C(/CS(=O)c1ccc(Br)cc1)c1ccc(OC)cc1 (configuration not stated) | -11 | i | -8.9* | i | i | i
Cc1ccc2cc(C#N)c(N3CCCN(C(=O)C4CCCO4)CC3)nc2c1C (configuration not stated) | -30 | i | -5.7* | i | i | i
Cc1ccc(C(=O)CSc2nc(N)cc(=O)[nH]2)cc1 | -9 | i | -1.2 | i | i | i
Cc1sc(NC(=O)c2ccco2)c(C(c2cccnc2)N2CCN(c3ccc(F)cc3)CC2)c1C (configuration not stated) | -12 | 8* | -0.43 | -12* | i | -6.6*
O=C(Nc1ccc(Nc2ccncc2)cc1)c1ccc(Nc2ccnc3ccc([N+](=O)[O-])cc23)cc1[N+](=O)[O-] | 13* | i | 3.1 | i | i | i
Cc1cccc(/C=C2/Sc3ccc(C(=O)NCCN4CCCC4)cc3NC2=O)c1 | -32 | 6* | -2.8 | i | i | i
C=CCN1C(=O)/C(=C2/Sc3ccc(OC)cc3N2CC)SC1=S | -4 | 6* | 1.5 | i | i | i
O=C1C(=O)N(CCN2CCOCC2)C(c2cccnc2)/C1=C(/O)c1ccc(Cl)cc1 (configuration not stated) | 5.5* | i | 1 | i | i | i
Cc1[nH]c2ccc(F)cc2c1CCN(Cc1ccncc1)C(=S)Nc1ccc(F)cc1 | -15 | i | -0.49 | i | i | -7.1*
N#C/C(=C\c1ccc(N2CCOCC2)o1)C(=O)NCC1CCCO1 (configuration not stated) | -17 | 9* | -4.4 | i | i | i
S=c1[nH]nc(-c2ccco2)n1/N=C/c1cccc(Cl)c1Cl | 0 | i | -0.01 | i | 15* | i
C=CCN(CC=C)C(=S)NC(=O)Cc1cccc2ccccc12 | 10* | i | -2.1 | i | 10* | i
COC(=O)c1c(NC(=O)C(C)C)sc(C(=O)N2CCOCC2)c1C | -3 | i | 0.7 | i | i | i
CC1CCN(CCOCCOc2ccc(Br)cc2Cl)CC1 | -16 | i | -7.6* | i | i | i
